This passage reports yeast fitness results from the RNAGym collection of RNA variant scans (doi:10.1126/science.aae0568).

This sample holds only a part of the variants without activity. Where only a bound is given, the exact number is not on record here.

Sequences and labels used below:
B1: tRNA (parent)
chain: GUUCCGUUGGCGUAAUGGUAACGCGUCUCCCUCCUAAGGAGAAGACUGCGGGUUCGAGUCCCGUACGGAACG

Variants of B1 are the subject of the data set. Kind of data set: yeast fitness relative to wild type (ratio to wild type); higher = fitter; tRNA-Arg(CCU), competitive growth, 37 C, YPD. An outline of the steps: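 The tRNA-Arg(CCU) gene variants were made by chemical synthesis with a 3% per-site mutation rate at 69 sites and inserted at the native genomic locus of Saccharomyces cerevisiae. After pooling, the strains were competed in YPD at 37°C for 24 hours in six parallel replicates. Gene amplicons from the start population and each end population were read by 100-nucleotide paired-end sequencing, and Darwinian fitness relative to wild type was taken from genotype frequency changes. Genotypes needed ≥ 100 starting reads, and estimates < 0.5 were set to 0.5.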
Regarding GUUCCGUUGGCGUAAUGGAAACGCGUCUCCCUCCUAAGGGGAAGACUGCGGGUUCGAGUUCCGCACGGAACG [U19A A40G C60U U64C], the yeast fitness is 0.705.

Consider GUUCCGUUGGCGUAAUGGAAACGCGUUUCCCUCCUAAGGAGAAGACUGCGGGUUUGAGUCCCGUACGGAACG [U19A C27U C55U], for which the yeast fitness came out at 0.572.

Turning to GCUCCGUUGGCGCAAUGGUAACGCGUCUCCCUCCUAAGGAGAAGACUGCGGGUUCGAGUCCCGUACGGAACG [U2C U13C], the yeast fitness is 0.991. As for GUUCCGUUGGCCUAAUGGUAACGCGUCUCCCUCCUAGAGAGAAGUCUGCGGGUUCGAGUCCCGUACGGAGCG [G12C A37G G38A A45U A70G], the yeast fitness stood at 0.567. Next, GUUCCGUUGACGUAAUGGUAACGGGUCUCCCUCCUAAGGGGAAGAGUGCGGGUUCGAGUCCCGUACGGAACG [G10A C24G A40G C46G]: 0.556; GUUCGGUUGGCGUAAUGGUAACGCGUCUCCCUCGUAAGGAGAAGAUUGUGGGUUCGAGUCCCGUACGGAACG [C5G C34G C46U C49U]: at most 0.5; GUUCCGCUGGCGUAAUGGUAACGCGUCUCCCUCCUAAGGAGAAGACUGCGGGUUCGAGUCCCGUACGGGACG [U7C A69G]: 0.817. GCUCUGUUGGCGUAAUGGUAACGCGUCUCCCUCCUAAGGUGAAGACUGCAGGUUCGAGUCCCGUACGGAACG [U2C C5U A40U G50A]: the yeast fitness was at most 0.5.

Consider GUUACGUUGGCGUAAUGGUAACGCAUCUCCCUCCUAAGGAGAAGACUGCGGGUUCGAGUCCCGUACGGAACG [C4A G25A], for which the yeast fitness came to 1.03. Next, GUUGCGUUGGCGUAAUGGUAACGCGUCUCCCUCCUGAGGAGAAGCCUGCGGGUUCGAGUCUGGUACGGAACG [C4G A36G A45C C61U C62G]: at most 0.5; GUUCCGUUGGCGCAAUGGUAACGCGUCUCCCUCCUAAGGAGAAGACUGCGGGUUGGAGUCCCGUACGGAACG [U13C C55G]: 0.645. In the case of GUUCCGUUGGCGUAAUGGUAACGCGACUCCUUCCUAAGGAGAAGACUACGGGUUCGAGUCCCGUACGGAACG [U26A C31U G48A], the yeast fitness came to 0.998.

GUUCUGUUGGCGUAAUGGUAUCGCGUCUCCCUCCUAAGGUGAAGACUGCGGGUUCGAGUCCCGUACGGAACG [C5U A21U A40U]: the yeast fitness is 0.57. For GUUGCGUGAGUGUAAUGGUAACGCGUCUCCCUCCUAAGGAGAAGACUGAGGGUUCGAGUCCCGUACGGAACG [C4G U8G G9A C11U C49A], the yeast fitness was at most 0.5. On to GUUCCGUUGGCGUAAUGGUAACGCGUCUCACUCCUAAGGAGAAGACUGCAGGUUCGAGUCCCGUCCGGAACG [C30A G50A A65C], for which the yeast fitness came to 0.628. Next, GUGACGUUAGCGUAAUGGUAACGCGUCUCCCUCCUAAGGAGAAGACUGCGGGUUCAAGUCGCGUACGGAACG [U3G C4A G9A G56A C61G]: at most 0.5. The result for GUUCAGUUGGCGUAAUGGUAACGCGUCUCCCUCCUAAGGAGAAGACUGUGGGUUCGAGUCCCGUACGGAACG [C5A C49U] reads 0.848; that for GUUCCGUUGGCGUAAUGGUAACGCGUCUCCCUCUUAAGGAGAAAACUGCGGGUUCGAGUCCCGUGCGGAACG [C34U G44A A65G], at most 0.5.

On to GUUCCGUUGGCGUAAUGGUAACGCGUCUCCCUCUUAAGGAGAAGACUGCGGGUCCGAGUCACGUACGGAACG [C34U U54C C61A], for which the yeast fitness is at most 0.5. Next, GUUCCGUGGGCGUAAUGGUAACGCGUCUCCCUCCUAAAGAGAAGACUGCGGGUUCGAGUCCCGUACGUAACG [U8G G38A G68U]: at most 0.5; GUCCCGUUGGCGUAAUGGUAACGCGUCUCCCUCCUAAGGAGAAGACUGCGGGUUAGAGUCCCGUACGGAACG [U3C C55A]: 0.687; GUUCCGUUGGCGUAAAGGUAAUGCGCCUCCCUCCUAAGGAGAAGACUGCGGGUGCGAGUCCCGUGAGGAACG [U16A C22U U26C U54G A65G C66A]: at most 0.5. The result for GUUCCGUUGGCGUAAUGGUAACGCGUCUCACUCCUAAGGAGAAGACUGCGGGUUCGAGUCCCGUACCGAACG [C30A G67C] reads 0.841; that for GUUCCGUUGGCGUAAUGGUAACGCGUCUCCCUCCUAAGGAAAAGACUGCGGGUUCGAGUCCCGUACUGCACG [G41A G67U A69C], at most 0.5. Next, GUUCUGUUGGCGUAAUGGUAACGCGUCUCCUUCCUACGGAGAUGACUGCCGGUUCGGGUCCCGUACGGAACG [C5U C31U A37C A43U G50C A57G]: at most 0.5; GUUCCGUUGGCGUAAGGGUAACGCGUCUCCCUCCUAAGGAGAAGACUGCGGAUUCGAGUCCCGUACGGAACG [U16G G52A]: 0.668. With GUUCAGUUGGCGUAAUUGUAACGCGUCUCCCUCCUAAGGAGAAGACUGCGGGUUCGAGUCCCGUACGGCGCG [C5A G17U A69C A70G], the yeast fitness is at most 0.5. The result for GUUCCGUUGCCGUAAUGGUAACGUGUCUCCCUCCUAAGGAGAAGACUGCGGAUUCAAGUCCCGUACGGAACG [G10C C24U G52A G56A] reads at most 0.5; that for GUUCCGUUGGCGUAAUGGCAACGCGGCUCCCUCCUAAGGAGAAGACUGCGGGUUCGAGUCCCGUACGGAACG [U19C U26G], 0.815.

Turning to GUUACGUUGGCGUAAUGGUGACGCGUCUCCCUCCUAAGGAGAACGCUGCGGGUUCGAGUCUCGUACGGAACG [C4A A20G G44C A45G C61U], the yeast fitness is at most 0.5. The result for GGUCCGUUGCCGUAAUGGUAACGCGUCUCCCUCCUAAGGAGAAGACUGCGGGUUCGAGUCCCGUACGGAACG [U2G G10C] reads 0.527. As for GUUCCGUUGGCGUAAUGGUGACGCGUCUCCCUUCUAAGGAGAAGACUGCGGAUUCGAGUCCCAUACGGAACG [A20G C33U G52A G63A], the yeast fitness amounted to 0.707. The result for GUUCCGUUGGCGUAAUGGUAACGGGUCUCCCUCCUAAGGAGGUGACAGCGGGUUCGAGUCCCGUACGGAACG [C24G A42G A43U U47A] reads 0.635. Next, GUUCUGUUGGCGUAAUGGUAACGCGUGUCCCUCCUAAGGCGAAGACUGCGGGUUCGAGUCCCGUACGGAACG [C5U C27G A40C]: at most 0.5; GUUGCCUUGGCGUAAUGGUAACGCGUCUCCCUCCUAAGCAGAAGACUGCGGGUUCGAGUCCCGUACGGAACG [C4G G6C G39C]: 0.578. Next, GUUCCGUUCGCGUAAUGGUAACGCGUCUCCCUCCUAAGGAGAUGACUGAGGGUUCGAGUCCCGUACGGAACG [G9C A43U C49A]: at most 0.5; GUUCCGUUGGCGUAAUGGUAACGGGUUUCCCUCCUAAGGUGAAGACUGCGGGUUCGAGCCCCGUACGAAACG [C24G C27U A40U U59C G68A]: 0.582; GGUCCGUUGGGGUAAUGGUGACGUGUCUCCGUCCUAAGGAGAAGACUGCGGGUUCGAGUCCCGUACGGAACG [U2G C11G A20G C24U C31G]: 0.615.
